Data as given in ChEMBL document CHEMBL5338772, “Stereochemical Control of Splice Modulation in FD-895 Analogues” (J Med Chem, 2023).
Calls of active or inactive are those of the source. No cut-off for these calls is given here.

Legend:
[1] = Cytotoxicity against human HCT-116 cells assessed as cell growth inhibition incubated for 72 hrs by MTS assay; type: toxicity, cell-based
In short: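 HCT-116 cells (ATCC; split every other day, no more than five generations, mycoplasma-tested) plated at 5 × 10³ cells/well in supplemented McCoy's 5a and grown 24 h at 37 °C, 5% CO₂. Compound added from DMSO (0.5% DMSO final) for 72 h. Cells washed with PBS, MTS reagent added for 2 h at 37 °C, A490 read against A690. GI₅₀ fitted from dose curves of 3 biological replicates.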

HCT-116 [2] = assay: Cytotoxicity against human HCT-116 cells assessed as reduction in cell viability at 44 nM incubated for 4 hrs by MTS assay; type: toxicity, cell-based; details: hct-116, 4 h, 0.044 µM
SF3A3 pre-mRNA [3] = assay: Modulation of splicing in SF3A3 pre-mRNA in human HCT-116 cells assessed as intron 5 retention level at 44 nM incubated for 4 hrs by qRT-PCR analysis; type: functional, cell-based; details: filed as modulator
SF3B1 pre-mRNA [4] = assay: Modulation of splicing in SF3B1 pre-mRNA in human HCT-116 cells assessed as intron 13 retention level at 44 nM incubated for 4 hrs by qRT-PCR analysis; type: functional, cell-based; details: filed as modulator
In short: (§1)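 HCT-116 cells in supplemented McCoy's 5a, compound added from DMSO stock to a final 0.5% DMSO, 4 h at a single standardized concentration per analogue. Total RNA isolated and DNase-treated (1 µg). qPCR used 2.5 µM each primer on 5 ng cDNA, 40 cycles. Intron retention was computed by the 2^-CT method relative to GAPDH and expressed versus untreated cells set to 1.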

DNAJB1 pre-mRNA [5] = assay: Modulation of splicing in DNAJB1 pre-mRNA in human HCT-116 cells assessed as intron 2 retention level at 44 nM incubated for 4 hrs by qRT-PCR analysis; type: functional, cell-based; details: filed as modulator
SF3A1 pre-mRNA [6] = assay: Modulation of splicing in SF3A1 pre-mRNA in human HCT-116 cells assessed as intron 6 retention level at 44 nM incubated for 4 hrs by qRT-PCR analysis; type: functional, cell-based; details: filed as modulator
SF3B2 pre-mRNA [7] = assay: Modulation of splicing in SF3B2 pre-mRNA in human HCT-116 cells assessed as intron 10 retention level at 44 nM incubated for 4 hrs by qRT-PCR analysis; type: functional, cell-based; details: filed as modulator; in short: as §1
HCT-116 [8] = assay: Modulation of splicing in PLK-1 pre-mRNA in human HCT-116 cells assessed as effect on exon 3 inclusion at 44 nM incubated for 4 hrs by qRT-PCR analysis; type: functional, cell-based; details: filed as modulator
AURKA pre-mRNA [9] = assay: Modulation of splicing in AURKA pre-mRNA in human HCT-116 cells assessed as effect on exon 4 skipping at 44 nM incubated for 4 hrs by qRT-PCR analysis; type: functional, cell-based; details: filed as modulator
HCT-116 [10] = assay: Cytotoxicity against human HCT-116 cells assessed as reduction in cell viability at 8.6 uM incubated for 4 hrs by MTS assay; type: toxicity, cell-based; details: hct-116, 4 h
HCT-116 [11] = assay: Cytotoxicity against human HCT-116 cells assessed as reduction in cell viability at 500 nM incubated for 24 hrs by MTS assay; type: toxicity, cell-based; details: hct-116, 24 h, 0.5 µM
In short: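 HCT-116 cells plated at 5 × 10³ cells/well in supplemented McCoy's 5a and grown 24 h at 37 °C, 5% CO₂. Compound given at 500 nM, the top dose of the 24 h splicing series, in 0.5% DMSO for 24 h. Cells washed with PBS, MTS reagent added for 2 h at 37 °C, A490 read against A690.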

DNAJB1 pre-mRNA [12] = assay: Modulation of splicing in DNAJB1 pre-mRNA in human HCT-116 cells assessed as intron 2 retention at 100 to 500 nM incubated for 24 hrs by qRT-PCR analysis; type: functional, cell-based; details: dose 100-500 nM
In short: (§2)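 HCT-116 cells in supplemented McCoy's 5a with 0.5% DMSO, treated 24 h at 100, 250 or 500 nM; untreated cells as control. Total RNA isolated, 1 µg DNase I-treated, reverse transcribed. qPCR on 5 ng cDNA with 2.5 µM each primer, 40 cycles of 95 °C 30 s, 55 °C 60 s, 72 °C 60 s. Splice-event primers for intron retention or exon skipping; SF2 primers measure total expression. 2^-CT method relative to GAPDH, untreated set at 1.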

SF3A3 pre-mRNA [13] = assay: Modulation of splicing in SF3A3 pre-mRNA in human HCT-116 cells assessed as intron 5 retention level at 8.6 uM incubated for 4 hrs by qRT-PCR analysis; type: functional, cell-based; details: filed as modulator; in short: as §1
SF3B1 pre-mRNA [14] = assay: Modulation of splicing in SF3B1 pre-mRNA in human HCT-116 cells assessed as intron 13 retention level at 8.6 uM incubated for 4 hrs by qRT-PCR analysis; type: functional, cell-based; details: filed as modulator; in short: as §1
DNAJB1 pre-mRNA [15] = assay: Modulation of splicing in DNAJB1 pre-mRNA in human HCT-116 cells assessed as intron 2 retention level at 8.6 uM incubated for 4 hrs by qRT-PCR analysis; type: functional, cell-based; details: filed as modulator
SF3A1 pre-mRNA [16] = assay: Modulation of splicing in SF3A1 pre-mRNA in human HCT-116 cells assessed as intron 6 retention level at 8.6 uM incubated for 4 hrs by qRT-PCR analysis; type: functional, cell-based; details: filed as modulator
SF3B2 pre-mRNA [17] = assay: Modulation of splicing in SF3B2 pre-mRNA in human HCT-116 cells assessed as intron 10 retention level at 8.6 uM incubated for 4 hrs by qRT-PCR analysis; type: functional, cell-based; details: filed as modulator; in short: as §1
HCT-116 [18] = assay: Modulation of splicing in PLK-1 pre-mRNA in human HCT-116 cells assessed as effect on exon 3 inclusion at 8.6 uM incubated for 4 hrs by qRT-PCR analysis; type: functional, cell-based; details: filed as modulator
AURKA pre-mRNA [19] = assay: Modulation of splicing in AURKA pre-mRNA in human HCT-116 cells assessed as effect on exon 4 skipping at 8.6 uM incubated for 4 hrs by qRT-PCR analysis; type: functional, cell-based; details: filed as modulator
SF3A3 pre-mRNA [20] = assay: Modulation of splicing in SF3A3 pre-mRNA in human HCT-116 cells assessed as intron 5 retention at 100 to 500 nM incubated for 24 hrs by qRT-PCR analysis; type: functional, cell-based; details: dose 100-500 nM; in short: as §2
SF3B2 pre-mRNA [21] = assay: Modulation of splicing in SF3B2 pre-mRNA in human HCT-116 cells assessed as intron 10 retention at 100 to 500 nM incubated for 24 hrs by qRT-PCR analysis; type: functional, cell-based; details: dose 100-500 nM
In short: (§3)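 HCT-116 cells in supplemented McCoy's 5a with 0.5% final DMSO were treated for 24 h at 100, 250 or 500 nM. Total RNA isolated and DNase-treated (1 µg). qPCR used 2.5 µM each primer on 5 ng cDNA, 40 cycles. Intron retention was computed by the 2^-CT method relative to GAPDH and expressed versus untreated cells set to 1.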

SF3B1 pre-mRNA [22] = assay: Modulation of splicing in SF3B1 pre-mRNA in human HCT-116 cells assessed as intron 13 retention at 100 to 500 nM incubated for 24 hrs by qRT-PCR analysis; type: functional, cell-based; details: dose 100-500 nM; in short: as §3
SF3A1 pre-mRNA [23] = assay: Modulation of splicing in SF3A1 pre-mRNA in human HCT-116 cells assessed as intron 6 retention at 100 to 500 nM incubated for 24 hrs by qRT-PCR analysis; type: functional, cell-based; details: dose 100-500 nM; in short: as §2
HCT-116 [24] = assay: Modulation of splicing in MCL-1L pre-mRNA in human HCT-116 cells assessed as intron 5 retention at 100 to 500 nM incubated for 24 hrs by qRT-PCR analysis; type: functional, cell-based; details: dose 100-500 nM; in short: as §2
HCT-116 [25] = assay: Cytotoxicity against human HCT-116 cells assessed as reduction in cell viability at 34 nM incubated for 4 hrs by MTS assay; type: toxicity, cell-based; details: hct-116, 4 h, 0.034 µM
SF3A3 pre-mRNA [26] = assay: Modulation of splicing in SF3A3 pre-mRNA in human HCT-116 cells assessed as intron 5 retention level at 34 nM incubated for 4 hrs by qRT-PCR analysis; type: functional, cell-based; details: filed as modulator
SF3B1 pre-mRNA [27] = assay: Modulation of splicing in SF3B1 pre-mRNA in human HCT-116 cells assessed as intron 13 retention level at 34 nM incubated for 4 hrs by qRT-PCR analysis; type: functional, cell-based; details: filed as modulator; in short: as §1
DNAJB1 pre-mRNA [28] = assay: Modulation of splicing in DNAJB1 pre-mRNA in human HCT-116 cells assessed as intron 2 retention level at 34 nM incubated for 4 hrs by qRT-PCR analysis; type: functional, cell-based; details: filed as modulator
SF3A1 pre-mRNA [29] = assay: Modulation of splicing in SF3A1 pre-mRNA in human HCT-116 cells assessed as intron 6 retention level at 34 nM incubated for 4 hrs by qRT-PCR analysis; type: functional, cell-based; details: filed as modulator
SF3B2 pre-mRNA [30] = assay: Modulation of splicing in SF3B2 pre-mRNA in human HCT-116 cells assessed as intron 10 retention level at 34 nM incubated for 4 hrs by qRT-PCR analysis; type: functional, cell-based; details: filed as modulator; in short: as §1
HCT-116 [31] = assay: Downregulation of SF3 mRNA expression in human HCT-116 cells at 34 nM incubated for 4 hrs by qRT-PCR analysis; type: functional, cell-based

CC[C@H](OC)[C@@H](C)[C@H]1O[C@@H]1[C@H](O)[C@H](C)/C=C/C=C(\C)[C@H]1OC(=O)C[C@@H](O)CC[C@@](C)(O)[C@@H](OC(C)=O)/C=C/[C@@H]1C
GI50 at 72 h [1]: 2.7 nM
Activity (HCT-116 [2]): Non-Toxic
Activity (SF3A3 pre-mRNA [3]): < 3
Activity (SF3B1 pre-mRNA [4]): < 3
Activity (DNAJB1 pre-mRNA [5]): > 3
Activity (SF3A1 pre-mRNA [6]): > 3
Activity (SF3B2 pre-mRNA [7]): > 3
Activity (HCT-116 [8]): Active
Activity (AURKA pre-mRNA [9]): Active

CC[C@H](OC)[C@@H](C)[C@H]1O[C@@H]1[C@H](O)[C@H](C)/C=C/C=C(\C)[C@H]1OC(=O)C[C@H](O)CC[C@@](C)(O)[C@H](OC(C)=O)/C=C/[C@@H]1C
GI50 at 72 h [1]: 588 nM
Activity (HCT-116 [10]): Non-Toxic
Activity (HCT-116 [11]): Non-Toxic
Activity (DNAJB1 pre-mRNA [12]): inactive
Activity (SF3A3 pre-mRNA [13]): < 3
Activity (SF3B1 pre-mRNA [14]): < 3
Activity (DNAJB1 pre-mRNA [15]): > 3
Activity (SF3A1 pre-mRNA [16]): > 3
Activity (SF3B2 pre-mRNA [17]): > 3
Activity (HCT-116 [18]): Active
Activity (AURKA pre-mRNA [19]): Active
Activity (SF3A3 pre-mRNA [20]): inactive
Activity (SF3B2 pre-mRNA [21]): inactive
Activity (SF3B1 pre-mRNA [22]): inactive
Activity (SF3A1 pre-mRNA [23]): inactive
Activity (HCT-116 [24]): inactive

CC[C@H](OC)[C@@H](C)[C@H]1O[C@@H]1[C@H](O)[C@H](C)/C=C/C=C(\C)[C@H]1OC(=O)C[C@H](O)CC[C@@](C)(O)[C@@H](OC(C)=O)/C=C/[C@@H]1C
GI50 at 72 h [1]: 1.9 nM
Activity (HCT-116 [25]): Non-Toxic
Activity (HCT-116 [11]): Non-Toxic
Activity (SF3A3 pre-mRNA [26]): < 3
Activity (SF3B1 pre-mRNA [27]): < 3
Activity (DNAJB1 pre-mRNA [28]): > 3
Activity (SF3A1 pre-mRNA [29]): > 3
Activity (SF3B2 pre-mRNA [30]): > 3
Activity (HCT-116 [31]): Active

CC[C@H](OC)[C@@H](C)[C@H]1O[C@@H]1[C@H](O)[C@H](C)/C=C/C=C(\C)[C@@H]1OC(=O)C[C@H](O)CC[C@@](C)(O)[C@@H](OC(C)=O)/C=C/[C@H]1C
GI50 at 72 h [1]: 41300 nM
